Drawing on ChEMBL document CHEMBL4033747, “Design and synthesis of a novel inhibitor of T. Viride chitinase through an in silico target fishing protocol” (Bioorg Med Chem Lett, 2017), this text covers IC50, Ki and MIC90 for nine compounds.

Values after ≈ are worked out from the molar mass of the structure shown.

Experiment [1] addresses Chitinase (Hypocrea rufa, UniProt D2K848). Kind of experiment: Inhibition of Trichoderma viride chitinase incubated for 10 mins to 3 hrs using 4-nitrophenyl N-acetyl-beta-D-glucosaminide substrate by spectrophotometry. In a few lines: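 Commercial Trichoderma viride chitinase preincubated with varying inhibitor concentrations directly in the reading plate, room temperature, 3 h. Substrate 4-nitrophenyl N-acetyl-β-D-glucosaminide then added. […] IC50 and Ki calculated from these readings.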

Experiment [2] has as its system Candida albicans. Kind of experiment: Antifungal activity against Candida albicans incubated for 24 hrs by visual and spectrophotometry method. Type of experiment: functional.
In experiment [3] the test system is Meyerozyma guilliermondii. Kind of experiment: Antifungal activity against Candida guillermondii incubated for 24 hrs by visual and spectrophotometry method. Type of experiment: functional.
Experiment [4] has as its system Pichia kudriavzevii. Kind of experiment: Antifungal activity against Candida krusei incubated for 24 hrs by visual and spectrophotometry method. Type of experiment: functional.
Experiment [5] relates to Candida parapsilosis. Kind of experiment: Antifungal activity against Candida parapsilosis incubated for 24 hrs by visual and spectrophotometry method. Type of experiment: functional. Conditions: Lodderomyces parapsilosis.
Experiment [6] has as its system Candida tropicalis. Description: Antifungal activity against Candida tropicalis incubated for 24 hrs by visual and spectrophotometry method. Type of experiment: functional.
Experiment [7] has as its system Kluyveromyces marxianus. Kind of experiment: Antifungal activity against Candida kefyr incubated for 24 hrs by visual and spectrophotometry method. Type of experiment: functional.
Experiment [8] relates to Nakaseomyces glabratus. Kind of experiment: Antifungal activity against Candida glabrata incubated for 24 hrs by visual and spectrophotometry method. Type of experiment: functional.

Chain of Chitinase (D2K848 whole entry): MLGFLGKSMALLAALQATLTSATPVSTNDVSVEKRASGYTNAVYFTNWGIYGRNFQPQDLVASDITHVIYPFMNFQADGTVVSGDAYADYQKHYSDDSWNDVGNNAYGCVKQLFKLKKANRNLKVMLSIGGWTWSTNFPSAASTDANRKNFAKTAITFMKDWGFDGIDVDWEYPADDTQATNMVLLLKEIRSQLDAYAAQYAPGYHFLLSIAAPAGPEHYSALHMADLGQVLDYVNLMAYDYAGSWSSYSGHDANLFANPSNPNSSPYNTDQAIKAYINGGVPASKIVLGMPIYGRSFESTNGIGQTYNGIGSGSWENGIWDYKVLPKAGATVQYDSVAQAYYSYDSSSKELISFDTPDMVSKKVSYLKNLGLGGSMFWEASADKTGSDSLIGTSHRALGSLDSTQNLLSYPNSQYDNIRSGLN

Broadly, the IC50 is the point on the concentration scale where inhibition reaches its midpoint. A low value points to inhibition by little substance. The term Ki denotes the equilibrium dissociation constant of an inhibitor or competing ligand from its target. In experiment [1], `C/C=C/CNC(=N)NCCCCCCCCN1CCCCCOc2ccccc2CNC(=N)NC1=O` returned an IC50 of 55 µM and a Ki of 17.8 µM.

Take `N=C(NCCCCCCCCN1CCCCCCCCNC(=N)NC1=O)NCC1CC1`: in experiment [1], the IC50 came out at 130 µM and affinity was put at a Ki of 42 µM.

As a reminder, the MIC90 is an inhibitory concentration at the 90% level, which refers to growth in some studies and to a panel of isolates in others. A higher MIC90 goes with lower susceptibility. Consider `C/C=C/CNC(=N)NCCCCCCCCN1CCCCCCOc2ccccc2CNC(=N)NC1=O`, for which the IC50 in experiment [1] is 35.5 µM. The compound also registered a Ki in experiment [1] of 14.1 µM. Moreover, the MIC90 was 4 µg/mL (≈ 7.79 µM) in experiment [2]; 2 µg/mL (≈ 3.89 µM) in experiment [3]; 4 µg/mL (≈ 7.79 µM) in experiment [4]; 2 µg/mL (≈ 3.89 µM) in experiment [5]; 1 µg/mL (≈ 1.95 µM) in experiment [6]; 2 µg/mL (≈ 3.89 µM) in experiment [7]. In addition, the MIC90 in experiment [8] came out at 16 µg/mL (≈ 31.1 µM).

In experiment [1], `CCNC(=N)NCCCCCCN1CCCCCCCCNC(=N)NC1=O` came in with an IC50 of 140 µM and a Ki of 45.3 µM.

In experiment [1], `C/C=C/CNC(=N)NCCCCCCN1CCCCCCCCNC(=N)NC1=O` displayed an IC50 of 111 µM and a Ki of 35.8 µM.

With `C=C(C)CNC(=N)NCCCCCCN1CCCCCCCCNC(=N)NC1=O`, in experiment [1], 108 µM corresponded to half-maximal inhibition (IC50) and the Ki was found to be 34.8 µM.

In experiment [1], `C#CCNC(=N)NCCCCCCN1CCCCCCCCNC(=N)NC1=O` showed an IC50 of 97 µM and a Ki of 31.3 µM.

Take `CNC(=O)NC(=N)NCCCCCCCCN1CCCCCCOc2ccccc2CNC(=N)NC1=O`: the IC50 in experiment [1] was found to be 0.68 µM. For the same compound, the affinity in experiment [1] corresponds to a Ki of 0.22 µM. Besides, the MIC90 in experiment [2] was 25 µg/mL (≈ 48.4 µM); in experiment [3] it was 25 µg/mL (≈ 48.4 µM); in experiment [4] it was 12 µg/mL (≈ 23.2 µM); in experiment [5], 25 µg/mL (≈ 48.4 µM); in experiment [6], 12 µg/mL (≈ 23.2 µM); in experiment [7], 6 µg/mL (≈ 11.6 µM). The MIC90 in experiment [8] was 25 µg/mL (≈ 48.4 µM).

In the case of `C/C=C/CNC(=N)NCCCCCCCCN1CCCCCCCCNC(=N)NC1=O`, in experiment [1], the IC50 is 157 µM and the Ki was 50.8 µM.
